Results as given in ChEMBL document CHEMBL3085762, “Expeditious synthesis, enantiomeric resolution, and enantiomer functional characterization of (4-(4-bromophenyl)-3a,4,5,9b-tetrahydro-3H-cyclopenta[c]quinoline-8-sulfonamide (4BP-TQS): an allosteric agonist-positive allosteric modulator of α7 nicotinic acetylcholine receptors” (J Med Chem, 2013).
Calls of active or inactive are those of the source. The calls are words filed in the database; no cut-off is given here.

Legend:
Type in all cases: cell-based
[1] = target: T1, Neuronal acetylcholine receptor subunit alpha-7 (Homo sapiens, UniProt P36544); experiment: Potency index, ratio of ACh EC50 to compound EC50 for human alpha7 nAChR expressed in Xenopus oocytes
[2] = target: T1, Neuronal acetylcholine receptor subunit alpha-7; experiment: Agonist activity at human alpha7 nAChR expressed in Xenopus oocytes at 60 uM after 5 mins by two-electrode voltage clamp method relative to ACh
[3] = target: T1, Neuronal acetylcholine receptor subunit alpha-7; experiment: Positive allosteric modulation of human alpha7 nAChR expressed in Xenopus oocytes assessed as potentiation of ACh-induced response at 30 uM measured over 5 mins by two-electrode voltage clamp method in presence of choline
In short: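 α7-expressing Xenopus oocytes get control 60 μM ACh applications, then 300 μM choline together with 30 μM drug (racemate or single enantiomer). Potentiation is measured by two-electrode voltage clamp and normalized to the initial ACh controls.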

[4] = target: T1, Neuronal acetylcholine receptor subunit alpha-7; experiment: Allosteric agonist activity at human alpha7 nAChR expressed in Xenopus oocytes at 10 uM measured over 120 secs by two-electrode voltage clamp method
In short: (§1)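 Xenopus oocytes expressing human α7 receive control 60 μM ACh, then 10 μM drug alone or with 10 μM of the other enantiomer. Pre-incubation is 30 s or 5 min, followed by ACh to assess potentiation. Responses are measured over a 120-second interval from the start of drug application. Potentiation is followed over 20 minutes. Two-electrode voltage clamp.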

[5] = target: T1, Neuronal acetylcholine receptor subunit alpha-7; experiment: Positive allosteric modulation of human alpha7 nAChR expressed in Xenopus oocytes assessed as potentiation of ACh-induced response at 10 uM measured over 120 secs by two-electrode voltage clamp method
[6] = target: T1, Neuronal acetylcholine receptor subunit alpha-7; experiment: Positive allosteric modulation of human alpha7 nAChR expressed in Xenopus oocytes assessed as potentiation of ACh-induced response after 20 secs by two-electrode voltage clamp method
[7] = target: T1, Neuronal acetylcholine receptor subunit alpha-7; experiment: Positive allosteric modulation of human alpha7 nAChR expressed in Xenopus oocytes assessed as potentiation of ACh-induced response at 10 uM preincubated for 5 mins measured over 20 mins by two-electrode voltage clamp method; in short: as §1
[8] = target: T1, Neuronal acetylcholine receptor subunit alpha-7; experiment: Positive allosteric modulation of human alpha7 nAChR expressed in Xenopus oocytes assessed as potentiation of ACh-induced response at 10 uM treated 4 mins prior to ACh addition by two-electrode voltage clamp method
[9] = target: T1, Neuronal acetylcholine receptor subunit alpha-7; experiment: Allosteric agonist activity at human alpha7 nAChR expressed in Xenopus oocytes after 20 secs by two-electrode voltage clamp method
In short: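 Human α7 nAChR in Xenopus oocytes under two-electrode voltage clamp. Control applications of 60 μM ACh come first, then a standard 20-second drug application over a range of concentrations. Net-charge response is normalized to the mean of the two initial ACh controls. At least four oocytes per condition. EC50 is taken from the concentration-response curve.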

[10] = target: T1, Neuronal acetylcholine receptor subunit alpha-7; experiment: Allosteric agonist activity at human alpha7 nAChR expressed in Xenopus oocytes at 10 uM preincubated for 5 mins by two-electrode voltage clamp method; in short: as §1

T1 sequence (P36544 whole entry): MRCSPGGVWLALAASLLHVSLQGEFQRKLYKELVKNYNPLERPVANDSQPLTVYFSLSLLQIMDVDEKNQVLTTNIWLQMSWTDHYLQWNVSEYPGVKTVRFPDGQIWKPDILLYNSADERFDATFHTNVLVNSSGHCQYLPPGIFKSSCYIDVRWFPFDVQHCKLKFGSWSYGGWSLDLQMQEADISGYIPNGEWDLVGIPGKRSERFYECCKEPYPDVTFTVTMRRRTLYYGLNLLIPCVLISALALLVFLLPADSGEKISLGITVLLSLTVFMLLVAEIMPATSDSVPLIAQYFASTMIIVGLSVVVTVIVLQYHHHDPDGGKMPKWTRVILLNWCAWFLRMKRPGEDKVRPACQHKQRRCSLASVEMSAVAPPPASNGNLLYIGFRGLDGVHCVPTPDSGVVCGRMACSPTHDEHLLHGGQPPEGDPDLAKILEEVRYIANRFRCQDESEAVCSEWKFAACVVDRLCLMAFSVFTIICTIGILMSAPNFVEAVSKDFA

Row | Ratio EC50 [1] | fold change (FC) [2] | Activity [3] | Activity [4] | Activity [5] | Activity [6] | Activity [7] | Activity [8] | EC50 [9] | Activity [10] | SMILES
1 | 8 | 45 | Active |  |  |  |  |  |  |  | NS(=O)(=O)c1ccc2c(c1)[C@H]1C=CC[C@H]1C(c1ccc(Br)cc1)N2 (mixture of isomers)
2 |  |  |  | inactive | inactive |  |  |  |  |  | NS(=O)(=O)c1ccc2c(c1)[C@@H]1C=CC[C@@H]1[C@H](c1ccc(Br)cc1)N2
3 |  |  | Active | Active |  | Dose-dependent effect | Active | Active | 28 µM | Active | NS(=O)(=O)c1ccc2c(c1)[C@H]1C=CC[C@H]1[C@@H](c1ccc(Br)cc1)N2
